Results taken from ChEMBL document CHEMBL4364301 (Eur J Med Chem, 2019).

Assays:
Type in all cases: functional
DU-145 [1] = assay: Antiproliferative activity against human DU145 cells assessed as reduction in cell growth incubated for 96 hrs by propidium iodide based 2D monolayer assay; settings: DU-145, 96 h
Summary of the method: (§1)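 After 24 h recovery, compound in medium or medium alone (control wells) was added at 10 half-log concentrations from 0.0032 to 100 µM, in triplicate, with at most 0.3% DMSO. After 96 h, wells were PBS-washed, stained with 7 µg/ml PI and 0.1% Triton X-100, and fluorescence read at 530/620 nm. IC50 came from a 4-parameter fit, geometric mean.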

DU-145 [2] = assay: Antiproliferative activity against human DU145 cells assessed as T/C value at 3.2 x 10^-2 uM incubated for 96 hrs by propidium iodide based 2D monolayer assay; summary of the method: as §1
VCaP [3] = assay: Antiproliferative activity against human VCaP cells assessed as T/C value at 1 uM incubated for 96 hrs by propidium iodide based 2D monolayer assay
Summary of the method: as §1, with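 “Cells were kept in RPMI 1640 with 25 mM HEPES, 10% FCS and gentamicin at 37 °C under 5% CO2, and plated at 4,000-20,000 cells/well. After 24” for “After 24”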

CWR22R [4] = assay: Antiproliferative activity against human 22Rv1 cells assessed as T/C value at 3.2 x 10^-1 uM incubated for 96 hrs by propidium iodide based 2D monolayer assay
Summary of the method: as §1, with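 “Cells were kept in RPMI 1640 with 25 mM HEPES, 10% FCS and gentamicin at 37 °C under 5% CO2, and plated at 4,000-20,000 cells/well. After 24” for “After 24”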

LNCaP [5] = assay: Antiproliferative activity against human LNCAP cells assessed as T/C value at 3.2 x 10^-2 uM incubated for 96 hrs by propidium iodide based 2D monolayer assay
Summary of the method: as §1, with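 “Cells were kept in RPMI 1640 with 25 mM HEPES, 10% FCS and gentamicin at 37 °C under 5% CO2, and plated at 4,000-20,000 cells/well. After 24” for “After 24”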

DU-145 [6] = assay: Antiproliferative activity against human DU145 cells assessed as T/C value at 1 x 10^-2 uM incubated for 96 hrs by propidium iodide based 2D monolayer assay; summary of the method: as §1
CWR22R [7] = assay: Antiproliferative activity against human 22Rv1 cells assessed as T/C value at 3.2 x 10^1 uM incubated for 96 hrs by propidium iodide based 2D monolayer assay
Summary of the method: as §1, with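 “Cells were kept in RPMI 1640 with 25 mM HEPES, 10% FCS and gentamicin at 37 °C under 5% CO2, and plated at 4,000-20,000 cells/well. After 24” for “After 24”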

CWR22R [8] = assay: Antiproliferative activity against human 22Rv1 cells assessed as T/C value at 1 x 10^1 uM incubated for 96 hrs by propidium iodide based 2D monolayer assay
Summary of the method: as §1, with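 “Cells were kept in RPMI 1640 with 25 mM HEPES, 10% FCS and gentamicin at 37 °C under 5% CO2, and plated at 4,000-20,000 cells/well. After 24” for “After 24”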

DU-145 [9] = assay: Antiproliferative activity against human DU145 cells assessed as T/C value at 1 x 10^2 uM incubated for 96 hrs by propidium iodide based 2D monolayer assay
Summary of the method: as §1, with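 “Cells were kept in RPMI 1640 with 25 mM HEPES, 10% FCS and gentamicin at 37 °C under 5% CO2, and plated at 4,000-20,000 cells/well. After 24” for “After 24”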

VCaP [10] = assay: Antiproliferative activity against human VCaP cells assessed as T/C value at 1 x 10^-2 uM incubated for 96 hrs by propidium iodide based 2D monolayer assay
Summary of the method: as §1, with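 “Cells were kept in RPMI 1640 with 25 mM HEPES, 10% FCS and gentamicin at 37 °C under 5% CO2, and plated at 4,000-20,000 cells/well. After 24” for “After 24”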

VCaP [11] = assay: Antiproliferative activity against human VCaP cells assessed as T/C value at 1 x 10^1 uM incubated for 96 hrs by propidium iodide based 2D monolayer assay
Summary of the method: as §1, with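 “Cells were kept in RPMI 1640 with 25 mM HEPES, 10% FCS and gentamicin at 37 °C under 5% CO2, and plated at 4,000-20,000 cells/well. After 24” for “After 24”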

LNCaP [12] = assay: Antiproliferative activity against human LNCAP cells assessed as T/C value at 1 x 10^-2 uM incubated for 96 hrs by propidium iodide based 2D monolayer assay
Summary of the method: as §1, with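 “Cells were kept in RPMI 1640 with 25 mM HEPES, 10% FCS and gentamicin at 37 °C under 5% CO2, and plated at 4,000-20,000 cells/well. After 24” for “After 24”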

CWR22R [13] = assay: Antiproliferative activity against human 22Rv1 cells assessed as T/C value at 1 x 10^2 uM incubated for 96 hrs by propidium iodide based 2D monolayer assay
Summary of the method: as §1, with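 “Cells were kept in RPMI 1640 with 25 mM HEPES, 10% FCS and gentamicin at 37 °C under 5% CO2, and plated at 4,000-20,000 cells/well. After 24” for “After 24”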

LNCaP [14] = assay: Antiproliferative activity against human LNCAP cells assessed as T/C value at 3.2 x 10^-1 uM incubated for 96 hrs by propidium iodide based 2D monolayer assay
Summary of the method: as §1, with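 “Cells were kept in RPMI 1640 with 25 mM HEPES, 10% FCS and gentamicin at 37 °C under 5% CO2, and plated at 4,000-20,000 cells/well. After 24” for “After 24”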

CWR22R [15] = assay: Antiproliferative activity against human 22Rv1 cells assessed as T/C value at 1 uM incubated for 96 hrs by propidium iodide based 2D monolayer assay
Summary of the method: as §1, with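 “Cells were kept in RPMI 1640 with 25 mM HEPES, 10% FCS and gentamicin at 37 °C under 5% CO2, and plated at 4,000-20,000 cells/well. After 24” for “After 24”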

LNCaP [16] = assay: Antiproliferative activity against human LNCAP cells assessed as T/C value at 1 uM incubated for 96 hrs by propidium iodide based 2D monolayer assay
Summary of the method: as §1, with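 “Cells were kept in RPMI 1640 with 25 mM HEPES, 10% FCS and gentamicin at 37 °C under 5% CO2, and plated at 4,000-20,000 cells/well. After 24” for “After 24”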

CWR22R [17] = assay: Antiproliferative activity against human 22Rv1 cells assessed as T/C value at 3.2 x 10^-2 uM incubated for 96 hrs by propidium iodide based 2D monolayer assay
Summary of the method: as §1, with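 “Cells were kept in RPMI 1640 with 25 mM HEPES, 10% FCS and gentamicin at 37 °C under 5% CO2, and plated at 4,000-20,000 cells/well. After 24” for “After 24”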

DU-145 [18] = assay: Antiproliferative activity against human DU145 cells assessed as T/C value at 1 uM incubated for 96 hrs by propidium iodide based 2D monolayer assay; summary of the method: as §1
LNCaP [19] = assay: Antiproliferative activity against human LNCAP cells assessed as T/C value at 1 x 10^1 uM incubated for 96 hrs by propidium iodide based 2D monolayer assay
Summary of the method: as §1, with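 “Cells were kept in RPMI 1640 with 25 mM HEPES, 10% FCS and gentamicin at 37 °C under 5% CO2, and plated at 4,000-20,000 cells/well. After 24” for “After 24”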

CWR22R [20] = assay: Antiproliferative activity against human 22Rv1 cells assessed as T/C value at 3.2 uM incubated for 96 hrs by propidium iodide based 2D monolayer assay
Summary of the method: as §1, with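 “Cells were kept in RPMI 1640 with 25 mM HEPES, 10% FCS and gentamicin at 37 °C under 5% CO2, and plated at 4,000-20,000 cells/well. After 24” for “After 24”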

CWR22R [21] = assay: Antiproliferative activity against human 22Rv1 cells assessed as reduction in cell growth incubated for 96 hrs by propidium iodide based 2D monolayer assay; settings: 22Rv1, 96 h; summary of the method: as §1
DU-145 [22] = assay: Antiproliferative activity against human DU145 cells assessed as T/C value at 3.2 x 10^-3 uM incubated for 96 hrs by propidium iodide based 2D monolayer assay; summary of the method: as §1
DU-145 [23] = assay: Antiproliferative activity against human DU145 cells assessed as T/C value at 3.2 x 10^1 uM incubated for 96 hrs by propidium iodide based 2D monolayer assay
Summary of the method: as §1, with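 “Cells were kept in RPMI 1640 with 25 mM HEPES, 10% FCS and gentamicin at 37 °C under 5% CO2, and plated at 4,000-20,000 cells/well. After 24” for “After 24”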

VCaP [24] = assay: Antiproliferative activity against human VCaP cells assessed as T/C value at 3.2 uM incubated for 96 hrs by propidium iodide based 2D monolayer assay
Summary of the method: as §1, with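 “Cells were kept in RPMI 1640 with 25 mM HEPES, 10% FCS and gentamicin at 37 °C under 5% CO2, and plated at 4,000-20,000 cells/well. After 24” for “After 24”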

VCaP [25] = assay: Antiproliferative activity against human VCaP cells assessed as T/C value at 1 x 10^-1 uM incubated for 96 hrs by propidium iodide based 2D monolayer assay
Summary of the method: as §1, with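 “Cells were kept in RPMI 1640 with 25 mM HEPES, 10% FCS and gentamicin at 37 °C under 5% CO2, and plated at 4,000-20,000 cells/well. After 24” for “After 24”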

VCaP [26] = assay: Antiproliferative activity against human VCaP cells assessed as T/C value at 3.2 x 10^-1 uM incubated for 96 hrs by propidium iodide based 2D monolayer assay
Summary of the method: (§2)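 VCaP cells in RPMI 1640 with 10% FCS at 37 °C, 5% CO2, seeded 4,000–20,000 cells/well and left 24 h before dosing. Compounds from DMSO stocks were diluted in half-log steps in medium, 10 concentrations 0.0032–100 μM, triplicate wells, max 0.3% DMSO. After 96 h, cells were washed, stained with 7 μg/ml propidium iodide plus 0.1% Triton X-100 for 1–2 h at room temperature, and fluorescence read at ex 530/em 620 nm.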

LNCaP [27] = assay: Antiproliferative activity against human LNCAP cells assessed as T/C value at 3.2 uM incubated for 96 hrs by propidium iodide based 2D monolayer assay
Summary of the method: as §1, with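 “Cells were kept in RPMI 1640 with 25 mM HEPES, 10% FCS and gentamicin at 37 °C under 5% CO2, and plated at 4,000-20,000 cells/well. After 24” for “After 24”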

VCaP [28] = assay: Antiproliferative activity against human VCaP cells assessed as reduction in cell growth incubated for 96 hrs by propidium iodide based 2D monolayer assay; summary of the method: as §2
VCaP [29] = assay: Antiproliferative activity against human VCaP cells assessed as T/C value at 3.2 x 10^-3 uM incubated for 96 hrs by propidium iodide based 2D monolayer assay; summary of the method: as §2
LNCaP [30] = assay: Antiproliferative activity against human LNCAP cells assessed as T/C value at 3.2 x 10^-3 uM incubated for 96 hrs by propidium iodide based 2D monolayer assay
Summary of the method: as §1, with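 “Cells were kept in RPMI 1640 with 25 mM HEPES, 10% FCS and gentamicin at 37 °C under 5% CO2, and plated at 4,000-20,000 cells/well. After 24” for “After 24”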

CWR22R [31] = assay: Antiproliferative activity against human 22Rv1 cells assessed as T/C value at 1 x 10^-2 uM incubated for 96 hrs by propidium iodide based 2D monolayer assay
Summary of the method: as §1, with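 “Cells were kept in RPMI 1640 with 25 mM HEPES, 10% FCS and gentamicin at 37 °C under 5% CO2, and plated at 4,000-20,000 cells/well. After 24” for “After 24”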

LNCaP [32] = assay: Antiproliferative activity against human LNCAP cells assessed as T/C value at 1 x 10^2 uM incubated for 96 hrs by propidium iodide based 2D monolayer assay
Summary of the method: as §1, with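 “Cells were kept in RPMI 1640 with 25 mM HEPES, 10% FCS and gentamicin at 37 °C under 5% CO2, and plated at 4,000-20,000 cells/well. After 24” for “After 24”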

## CC1(C)C(=O)N(c2ccc(C#N)cc2C(F)(F)F)C(=S)N1c1cccc(S(F)(F)(F)(F)F)c1
DU-145 [1]
  IC50: 100 µM
  IC70: > 100 µM
DU-145 [2]
  T/C: 107%
VCaP [3]
  T/C: 76%
CWR22R [4]
  T/C: 101%
LNCaP [5]
  T/C: 103%
DU-145 [6]
  T/C: 104%
CWR22R [7]
  T/C: 56%
CWR22R [8]
  T/C: 60%
DU-145 [9]
  T/C: 83%
VCaP [10]
  T/C: 84%
VCaP [11]
  T/C: 59%
LNCaP [12]
  T/C: 91%
CWR22R [13]
  T/C: 51%
LNCaP [14]
  T/C: 85%
CWR22R [15]
  T/C: 97%
LNCaP [16]
  T/C: 79%
CWR22R [17]
  T/C: 107%
DU-145 [18]
  T/C: 112%
LNCaP [19]
  T/C: 36%
CWR22R [20]
  T/C: 93%
CWR22R [21]
  IC50: 100 µM
  IC70: > 100 µM
DU-145 [22]
  T/C: 102%
DU-145 [23]
  T/C: 87%
VCaP [24]
  T/C: 64%
VCaP [25]
  T/C: 88%
VCaP [26]
  T/C: 89%
LNCaP [27]
  T/C: 54%
VCaP [28]
  IC50: 100 µM
  IC70: > 100 µM
VCaP [29]
  T/C: 106%
LNCaP [30]
  T/C: 83%
CWR22R [31]
  T/C: 104%
LNCaP [32]
  T/C: 21%
